In ChEMBL document CHEMBL2407075, “Sulphonamido-quinoxalines: search for anticancer agent” (Eur J Med Chem, 2013):

Columns and labels:
Type in all cases: functional
A549 = assay: Growth inhibition of human A549/ATCC cells assessed as cell growth at 10^-8 M after 48 hrs by sulforhodamine B assay; details: A549, 48 h, read-out: Activity
How it was run: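 Five-dose NCI-60 run (0.01, 0.1, 1, 10 and 100 µM, as 10-fold dilutions from a DMSO stock made at 400× the top final level). Cells were grown in RPMI 1640 with 5% FBS and 2 mM glutamine and plated for 24 h. They were then exposed for 48 h at 37 °C and 5% CO2. TCA fixation was followed by SRB staining with A515 read-out. Percent growth was taken relative to time-zero and control plates.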

HCT-15 = assay: Growth inhibition of human HCT15 cells assessed as cell growth at 10^-8 M after 48 hrs by sulforhodamine B assay; details: HCT-15, 48 h, read-out: Activity
How it was run: (§1)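 Five-dose screen at NCI. Cells in RPMI 1640 with 5% FBS and 2 mM L-glutamine, seeded at 5000–40,000 cells/well and grown 24 h at 37 °C, 5% CO2 before dosing, with time-zero plates TCA-fixed. Drug diluted from DMSO stock to 0.01, 0.1, 1, 10 and 100 µM final, 48 h. Cells fixed with cold TCA (10% final), stained with 0.4% SRB and read at 515 nm. Percent growth from Tz, control and test absorbances; GI50, TGI and LC50 from dose-response curves.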

SN12C [1] = assay: Growth inhibition of human SN12C cells assessed as cell growth at 10^-6 M after 48 hrs by sulforhodamine B assay; details: read-out: Activity
NCI-H460 = assay: Growth inhibition of human NCI-H460 cells assessed as cell growth at 10^-8 M after 48 hrs by sulforhodamine B assay; details: NCI-H460, 48 h, read-out: Activity
NCI-H23 [2] = assay: Growth inhibition of human NCI-H23 cells assessed as cell growth at 10^-5 M after 48 hrs by sulforhodamine B assay; details: NCI-H23, 48 h, read-out: Activity
SK-MEL-28 = assay: Growth inhibition of human SK-MEL-28 cells after 48 hrs by sulforhodamine B assay; details: SK-MEL-28, 48 h; for CC50: read-out: LC50 (the source's name)
How it was run: (§2)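 Adherent cells in RPMI 1640 with 5% FBS and 2 mM L-glutamine were plated at 5000–40,000 cells/well and grown 24 h. Five concentrations (0.01–100 µM, DMSO stock) were added for 48 h at 37 °C. Cells were fixed with cold TCA (10% final) and stained with SRB, read at 515 nm. GI50 came from log concentration–growth curves against time-zero and control plates.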

UO-31 = assay: Growth inhibition of human UO31 cells assessed as cell growth at 10^-4 M after 48 hrs by sulforhodamine B assay; details: UO-31, 48 h, read-out: Activity
HOP-92 = assay: Growth inhibition of human HOP92 cells assessed as cell growth at 10^-6 M after 48 hrs by sulforhodamine B assay; details: HOP-92, 48 h, read-out: Activity; how it was run: as §1
SF-539 [3] = assay: Growth inhibition of human SF539 cells assessed as cell growth at 10^-5 M after 48 hrs by sulforhodamine B assay; details: SF-539, 48 h, read-out: Activity
SR = assay: Growth inhibition of human SR cells after 48 hrs by sulforhodamine B assay; details: for CC50: read-out: LC50 (the source's name)
How it was run: (§3)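 Leukemia suspension cells in RPMI 1640 with 5% FBS and 2 mM L-glutamine were plated at 5000–40,000 cells/well and grown 24 h. Five concentrations (0.01–100 µM) were given for 48 h at 37 °C. Settled cells were fixed with 80% TCA (16% final) and SRB-stained, read at 515 nm. GI50 came from dose–response curves against time-zero and control plates.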

T47D = assay: Growth inhibition of human T47D cells assessed as cell growth at 10^-6 M after 48 hrs by sulforhodamine B assay; details: read-out: Activity
[4] = Growth inhibition of human EKVX cells after 48 hrs by sulforhodamine B assay; details: for CC50: read-out: LC50 (the source's name); how it was run: as §2
TK-10 = assay: Growth inhibition of human TK10 cells assessed as cell growth at 10^-7 M after 48 hrs by sulforhodamine B assay; details: TK-10, 48 h, read-out: Activity
UACC-257 = assay: Growth inhibition of human UACC257 cells after 48 hrs by sulforhodamine B assay; details: UACC-257, 48 h, read-out: LC50 (the source's name)
How it was run: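 NCI-60 screen. Cells grown in RPMI 1640 with 5% FBS and 2 mM L-glutamine, plated at 5000–40,000 cells/well and preincubated 24 h at 37 °C, 5% CO2. A time-zero plate is TCA-fixed at drug addition. DMSO stocks diluted in medium; five concentrations (0.01, 0.1, 1, 10, 100 µM). Exposure 48 h, then cold TCA fixation and 0.4% SRB staining, absorbance at 515 nm. GI50 is taken from the growth-percentage curve relative to time zero and control.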

SF-539 [5] = assay: Growth inhibition of human SF539 cells assessed as cell growth at 10^-4 M after 48 hrs by sulforhodamine B assay; details: SF-539, 48 h, read-out: Activity
NCI-H23 [6] = assay: Growth inhibition of human NCI-H23 cells assessed as cell growth at 10^-8 M after 48 hrs by sulforhodamine B assay; details: NCI-H23, 48 h, read-out: Activity
HCT-116 = assay: Growth inhibition of human HCT116 cells assessed as cell growth at 10^-4 M after 48 hrs by sulforhodamine B assay; details: HCT-116, 48 h, read-out: Activity; how it was run: as §1
MCF7 = assay: Growth inhibition of human MCF7 cells assessed as cell growth at 10^-6 M after 48 hrs by sulforhodamine B assay; details: MCF7, 48 h, read-out: Activity
U-251 = assay: Growth inhibition of human U251 cells after 48 hrs by sulforhodamine B assay; details: U-251, 48 h; for CC50: read-out: LC50 (the source's name); how it was run: as §2
NCI-H322M = assay: Growth inhibition of human NCI-H322M cells assessed as cell growth at 10^-6 M after 48 hrs by sulforhodamine B assay; details: read-out: Activity
SN12C [7] = assay: Growth inhibition of human SN12C cells assessed as cell growth at 10^-5 M after 48 hrs by sulforhodamine B assay; details: read-out: Activity
NCI-H522 [8] = assay: Growth inhibition of human NCI-H522 cells assessed as cell growth at 10^-8 M after 48 hrs by sulforhodamine B assay; details: NCI-H522, 48 h, read-out: Activity
NCI-H522 [9] = assay: Growth inhibition of human NCI-H522 cells assessed as cell growth at 10^-5 M after 48 hrs by sulforhodamine B assay; details: NCI-H522, 48 h, read-out: Activity
SNB-19 = assay: Growth inhibition of human SNB19 cells assessed as cell growth at 10^-4 M after 48 hrs by sulforhodamine B assay; details: SNB-19, 48 h, read-out: Activity
OVCAR-8 = assay: Growth inhibition of human OVCAR8 cells assessed as cell growth at 10^-6 M after 48 hrs by sulforhodamine B assay; details: OVCAR-8, 48 h, read-out: Activity
HL-60(TB) = assay: Growth inhibition of human HL-60(TB) cells after 48 hrs by sulforhodamine B assay; details: HL-60, 48 h; for CC50: read-out: LC50 (the source's name); how it was run: as §3

O=S(=O)(Nc1ccc(Cl)cc1)c1ccc2nc(-c3ccccc3)c(-c3ccccc3)nc2c1
growth at 0.01 µM (A549): 94% | growth at 0.01 µM (HCT-15): 100% | growth at 1 µM (SN12C [1]): 93% | growth at 0.01 µM (NCI-H460): 101% | growth at 10 µM (NCI-H23 [2]): 4% | TGI (SK-MEL-28): > 100 µM | CC50 (SK-MEL-28): > 100 µM | growth at 100 µM (UO-31): 75% | growth at 1 µM (HOP-92): 78% | growth at 10 µM (SF-539 [3]): 5% | CC50 (SR): > 100 µM | growth at 1 µM (T47D): 69% | CC50 [4]: > 100 µM | growth at 0.1 µM (TK-10): 99% | CC50 (UACC-257): > 100 µM | growth at 100 µM (SF-539 [5]): 73% | growth at 0.01 µM (NCI-H23 [6]): 97% | growth at 100 µM (HCT-116): 52% | growth at 1 µM (MCF7): 93% | CC50 (U-251): > 100 µM | growth at 1 µM (NCI-H322M): 98% | growth at 10 µM (SN12C [7]): 21% | growth at 0.01 µM (NCI-H522 [8]): 93% | growth at 10 µM (NCI-H522 [9]): -34% | growth at 100 µM (SNB-19): 83% | growth at 1 µM (OVCAR-8): 92% | GI50 (HL-60(TB)): 2.09 µM | CC50 (HL-60(TB)): > 100 µM

O=S(=O)(Nc1ccccn1)c1ccc2nc(-c3ccccc3)c(-c3ccccc3)nc2c1
growth at 0.01 µM (A549): 95% | growth at 0.01 µM (HCT-15): 100% | growth at 1 µM (SN12C [1]): 91% | growth at 0.01 µM (NCI-H460): 104% | growth at 10 µM (NCI-H23 [2]): 4% | TGI (SK-MEL-28): > 100 µM | CC50 (SK-MEL-28): > 100 µM | growth at 100 µM (UO-31): 59% | growth at 1 µM (HOP-92): 77% | growth at 10 µM (SF-539 [3]): 7% | GI50 (SR): 1.4 µM | CC50 (SR): > 100 µM | growth at 1 µM (T47D): 54% | GI50 [4]: 2.69 µM | TGI [4]: > 100 µM | CC50 [4]: > 100 µM | growth at 0.1 µM (TK-10): 99% | CC50 (UACC-257): > 100 µM | growth at 100 µM (SF-539 [5]): 54% | growth at 0.01 µM (NCI-H23 [6]): 95% | growth at 100 µM (HCT-116): 39% | growth at 1 µM (MCF7): 87% | GI50 (U-251): 2.61 µM | TGI (U-251): > 100 µM | CC50 (U-251): > 100 µM | growth at 1 µM (NCI-H322M): 108% | growth at 10 µM (SN12C [7]): 26% | growth at 0.01 µM (NCI-H522 [8]): 89% | growth at 10 µM (NCI-H522 [9]): -42% | growth at 100 µM (SNB-19): 62% | growth at 1 µM (OVCAR-8): 85% | GI50 (HL-60(TB)): 1.71 µM | CC50 (HL-60(TB)): > 100 µM
